Results reported in ChEMBL document CHEMBL3271990, “Ergot alkaloids. New ergolines as selective dopaminergic stimulants” (1978).
Calls of active or inactive are those of the source. No cut-off for these calls is given here.

Legend:
[1] = test system: Rattus norvegicus; assay: Inhibition of ovum implantation in sc dosed inseminated rat; assay type: functional
Procedure, shortened: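 Inseminated rats dosed sc. ED value for inhibition of ovum implantation.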

[2] = test system: Rattus norvegicus; assay: Inhibition of serum prolactin in sc dosed rat after 4 hrs by RIA; assay type: functional
Procedure, shortened: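 Serum prolactin measured by RIA 4 h after sc dosing, expressed as NIH-RP. ED50 calculated from dose-response relationships.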

[3] = test system: Rattus norvegicus; assay: Induction of turning toward intact side in OFA rat model with 6-OH-DA-induced unilateral degeneration of nigrostriatal tract at 1 mg/kg, ip; assay type: functional, organism-based; set-up: dose 1 mg/kg
[4] = test system: Rattus norvegicus; assay: Induction of stereotypy in OFA rat at 10 mg/kg, sc measured every 30 mins for 2 hrs followed by every 60 mins for 7 hrs; assay type: functional, organism-based; set-up: dose 10 mg/kg
Procedure, shortened: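 Male OFA rats (180-250 g), housed singly in cylinders with wire-netting floor, acclimatized 30 min before dosing. Behaviour observed every 30 min for 2 h, then every 60 min up to 7 h total. Stereotypy (sniffing, licking, biting) scored on Costall et al. scale; total score per rat over 0-7 h. Six rats per dose.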

[5] = test system: Rattus norvegicus; assay: Induction of stereotypy in OFA rat at 30 mg/kg, ip measured every 30 mins for 2 hrs followed by every 60 mins for 7 hrs; assay type: functional, organism-based; set-up: dose 30 mg/kg
Procedure, shortened: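 Male OFA rats (180-250 g), each in its own cylinder with a wire-netting floor, acclimatized 30 min, then dosed. Observed every 30 min for 2 h, then every 60 min up to 7 h total. Six rats per dose. Sniffing, licking and biting scored with the Costall et al. system and summed as total activity per rat over 0-7 h.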

Structure (SMILES) | ED50 [1] [mg/kg] | ED50 [2] [mg/kg] | Activity [3] | Activity [4] | Activity [5]
CN1C[C@H](CC#N)C[C@@H]2c3cccc4[nH]cc(c34)C[C@H]21 | 1 | 0.06 | Active | – | –
CN1CCc2cccc3c2[C@H]1Cc1ccc(O)c(O)c1-3 | – | – | – | Active | –
CN1C[C@@H](CC#N)C[C@H]2c3cccc4[nH]cc(c34)C[C@H]21 | – | – | Active | – | Active
CC(C)C[C@H]1C(=O)N2CCC[C@H]2[C@]2(O)O[C@](NC(=O)[C@@H]3C=C4c5cccc6[nH]c(Br)c(c56)C[C@H]4N(C)C3)(C(C)C)C(=O)N12 [BROMOCRIPTINE] | 0.75 | 0.007 | – | – | Active
CN1C[C@@H](CC#N)C[C@@H]2c3cccc4[nH]cc(c34)C[C@H]21 [DELERGOTRILE] | 3 | 0.06 | Active | – | Active
CN1C[C@H](CC#N)C[C@@H]2c3cccc4[nH]c(Cl)c(c34)C[C@H]21 [LERGOTRILE] | 2 | 0.08 | Active | – | Active
CN1C[C@H](CSc2ccccn2)C=C2c3cccc4[nH]cc(c34)C[C@H]21 [TIOMERGINE] | 11.5 | 1.47 | Active | – | –
